Test results: ChEMBL document CHEMBL1781892, “Microwave assisted synthesis and structure-activity relationship of 4-hydroxy-N'-[1-phenylethylidene]-2H/2-methyl-1,2-benzothiazine-3-carbohydrazide 1,1-dioxides as anti-microbial agents” (2011)

Tests used:
[1] = test system: Aspergillus niger; test: Antifungal activity against Aspergillus niger using 1 x 10^5 spore/100 uL after 72 hrs by microdilution method; assay type: functional
[2] = test system: Aspergillus flavus; test: Antifungal activity against Aspergillus flavus using 1 x 10^5 spore/100 uL after 72 hrs by microdilution method; assay type: functional
[3] = test system: Aspergillus fumigatus; test: Antifungal activity against Aspergillus fumigatus using 1 x 10^5 spore/100 uL after 72 hrs by microdilution method; assay type: functional
[4] = test system: Trichoderma viride; test: Antifungal activity against Trichoderma viride using 1 x 10^5 spore/100 uL after 72 hrs by microdilution method; assay type: functional
[5] = Antifungal activity against Trichoderma reesei using 1 x 10^5 spore/100 uL after 72 hrs by microdilution method; assay type: functional
In short: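 Spores washed from malt agar cultures with sterile 0.85% saline plus 0.1% Tween 80, adjusted to about 1.0×10^5 per 100 µl well. Compounds from a 1 mg/ml DMSO stock were serially diluted in malt broth with inoculum in 96-well plates and incubated 72 h at 28 °C. MIC is the lowest concentration with no visible growth under a binocular microscope. DMSO served as negative control.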

[6] = test system: Curvularia australiensis; test: Antifungal activity against Drechslera australiensis using 1 x 10^5 spore/100 uL after 72 hrs by microdilution method; assay type: functional
[7] = test system: Aspergillus niger; test: Antifungal activity against Aspergillus niger using 1 x 10^5 spore/100 uL assessed as 99.5% fungal killing of original inoculum after 72 hrs by microdilution method; assay type: functional
[8] = test system: Aspergillus flavus; test: Antifungal activity against Aspergillus flavus using 1 x 10^5 spore/100 uL assessed as 99.5% fungal killing of original inoculum after 72 hrs by microdilution method; assay type: functional
[9] = test system: Aspergillus fumigatus; test: Antifungal activity against Aspergillus fumigatus using 1 x 10^5 spore/100 uL assessed as 99.5% fungal killing of original inoculum after 72 hrs by microdilution method; assay type: functional
[10] = test system: Trichoderma viride; test: Antifungal activity against Trichoderma viride using 1 x 10^5 spore/100 uL assessed as 99.5% fungal killing of original inoculum after 72 hrs by microdilution method; assay type: functional
[11] = Antifungal activity against Trichoderma reesei using 1 x 10^5 spore/100 uL assessed as 99.5% fungal killing of original inoculum after 72 hrs by microdilution method; assay type: functional
[12] = test system: Curvularia australiensis; test: Antifungal activity against Drechslera australiensis using 1 x 10^5 spore/100 uL assessed as 99.5% fungal killing of original inoculum after 72 hrs by microdilution method; assay type: functional
[13] = test system: Bacillus cereus; test: Antibacterial activity against Bacillus cereus using 1 x 10^4 CFU/ml inoculum after 24 hrs by microdilution method; assay type: functional
[14] = test system: Bacillus subtilis; test: Antibacterial activity against Bacillus subtilis using 1 x 10^4 CFU/ml inoculum after 24 hrs by microdilution method; assay type: functional
[15] = test system: Bacillus thuringiensis; test: Antibacterial activity against Bacillus thuringiensis using 1 x 10^4 CFU/ml inoculum after 24 hrs by microdilution method; assay type: functional
[16] = test system: Staphylococcus aureus; test: Antibacterial activity against Staphylococcus aureus using 1 x 10^4 CFU/ml inoculum after 24 hrs by microdilution method; assay type: functional
[17] = test system: Escherichia coli; test: Antibacterial activity against Escherichia coli using 1 x 10^4 CFU/ml inoculum after 24 hrs by microdilution method; assay type: functional
[18] = test system: Pseudomonas aeruginosa; test: Antibacterial activity against Pseudomonas aeruginosa using 1 x 10^4 CFU/ml inoculum after 24 hrs by microdilution method; assay type: functional
[19] = test system: Salmonella typhi; test: Antibacterial activity against Salmonella typhi using 1 x 10^4 CFU/ml inoculum after 24 hrs by microdilution method; assay type: functional, Salmonella enterica subsp. enterica serovar Typhi

Row | SMILES | MIC [1] | MIC [2] | MIC [3] | MIC [4] | MIC [5] | MIC [6] | MFC [7] | MFC [8] | MFC [9] | MFC [10] | MFC [11] | MFC [12] | MIC [13] | MIC [14] | MIC [15] | MIC [16] | MIC [17] | MIC [18] | MIC [19]
1 | C/C(=N\NC(=O)C1=C(O)c2ccccc2S(=O)(=O)N1)c1ccc(O)cc1 | >100 ×10⁻² umol | >100 ×10⁻² umol | >100 ×10⁻² umol | >100 ×10⁻² umol | > 100 ×10⁻² µmol | >100 ×10⁻² umol | >200 ×10⁻² umol | >200 ×10⁻² umol | >200 ×10⁻² umol | >200 ×10⁻² umol | > 200 ×10⁻² µmol | >200 ×10⁻² umol | 4.8 ×10⁻² umol | 4.9 ×10⁻² umol | 5 ×10⁻² umol | 19 ×10⁻² umol | 21.3 ×10⁻² umol | 22.6 ×10⁻² umol | 25.2 ×10⁻² umol
2 | C/C(=N\NC(=O)C1=C(O)c2ccccc2S(=O)(=O)N1)c1cccc(O)c1 | >100 ×10⁻² umol | >100 ×10⁻² umol | >100 ×10⁻² umol | >100 ×10⁻² umol | > 100 ×10⁻² µmol | >100 ×10⁻² umol | >200 ×10⁻² umol | >200 ×10⁻² umol | >200 ×10⁻² umol | >200 ×10⁻² umol | > 200 ×10⁻² µmol | >200 ×10⁻² umol | 4.5 ×10⁻² umol | 4.6 ×10⁻² umol | 4.4 ×10⁻² umol | 18.4 ×10⁻² umol | 19.7 ×10⁻² umol | 21.2 ×10⁻² umol | 23.5 ×10⁻² umol
3 | COc1cccc(/C(C)=N/NC(=O)C2=C(O)c3ccccc3S(=O)(=O)N2)c1 | 90.1 ×10⁻² umol | 92.7 ×10⁻² umol | 85.9 ×10⁻² umol | 80.7 ×10⁻² umol | 80 ×10⁻² µmol | 82 ×10⁻² umol | 176.3 ×10⁻² umol | 198.4 ×10⁻² umol | 181.2 ×10⁻² umol | 149.9 ×10⁻² umol | 161 ×10⁻² µmol | 162.7 ×10⁻² umol | 7.2 ×10⁻² umol | 7.5 ×10⁻² umol | 7.7 ×10⁻² umol | 24.5 ×10⁻² umol | 25.6 ×10⁻² umol | 26.7 ×10⁻² umol | 29.3 ×10⁻² umol
4 | C/C(=N\NC(=O)C1=C(O)c2ccccc2S(=O)(=O)N1C)c1ccc(I)cc1 | 91.4 ×10⁻² umol | 89.8 ×10⁻² umol | 81.9 ×10⁻² umol | 71.1 ×10⁻² umol | 70.1 ×10⁻² µmol | 74 ×10⁻² umol | 198.4 ×10⁻² umol | 190.7 ×10⁻² umol | 159.8 ×10⁻² umol | 139.2 ×10⁻² umol | 123 ×10⁻² µmol | 150.6 ×10⁻² umol | 9 ×10⁻² umol | 9.3 ×10⁻² umol | 9.2 ×10⁻² umol | 28 ×10⁻² umol | 29.3 ×10⁻² umol | 30.5 ×10⁻² umol | 33.2 ×10⁻² umol
5 | C/C(=N\NC(=O)C1=C(O)c2ccccc2S(=O)(=O)N1)c1ccc(I)cc1 | 91.5 ×10⁻² umol | 89.9 ×10⁻² umol | 82 ×10⁻² umol | 71.3 ×10⁻² umol | 70.3 ×10⁻² µmol | 74 ×10⁻² umol | 166.1 ×10⁻² umol | 179.8 ×10⁻² umol | 159.2 ×10⁻² umol | 139.7 ×10⁻² umol | 134 ×10⁻² µmol | 145.8 ×10⁻² umol | 9.1 ×10⁻² umol | 9.5 ×10⁻² umol | 9.4 ×10⁻² umol | 28.2 ×10⁻² umol | 29.5 ×10⁻² umol | 30.9 ×10⁻² umol | 33.4 ×10⁻² umol
6 | C/C(=N\NC(=O)C1=C(O)c2ccccc2S(=O)(=O)N1C)c1ccc(O)cc1 | >100 ×10⁻² umol | >100 ×10⁻² umol | >100 ×10⁻² umol | >100 ×10⁻² umol | > 100 ×10⁻² µmol | >100 ×10⁻² umol | >200 ×10⁻² umol | >200 ×10⁻² umol | >200 ×10⁻² umol | >200 ×10⁻² umol | > 200 ×10⁻² µmol | >200 ×10⁻² umol | 4.6 ×10⁻² umol | 4.8 ×10⁻² umol | 5 ×10⁻² umol | 18.9 ×10⁻² umol | 21 ×10⁻² umol | 22.1 ×10⁻² umol | 25.1 ×10⁻² umol
7 | C/C(=N\NC(=O)C1=C(O)c2ccccc2S(=O)(=O)N1C)c1cccc(O)c1 | >100 ×10⁻² umol | >100 ×10⁻² umol | >100 ×10⁻² umol | >100 ×10⁻² umol | > 100 ×10⁻² µmol | >100 ×10⁻² umol | >200 ×10⁻² umol | >200 ×10⁻² umol | >200 ×10⁻² umol | >200 ×10⁻² umol | > 200 ×10⁻² µmol | >200 ×10⁻² umol | 4.2 ×10⁻² umol | 4.5 ×10⁻² umol | 4.3 ×10⁻² umol | 18.2 ×10⁻² umol | 19.3 ×10⁻² umol | 21 ×10⁻² umol | 23.1 ×10⁻² umol
8 | C/C(=N\NC(=O)C1=C(O)c2ccccc2S(=O)(=O)N1)c1ccc(F)cc1F | 76.6 ×10⁻² umol | 76.4 ×10⁻² umol | 69.8 ×10⁻² umol | 72 ×10⁻² umol | 69 ×10⁻² µmol | 72.3 ×10⁻² umol | 160.3 ×10⁻² umol | 168.7 ×10⁻² umol | 118.2 ×10⁻² umol | 139.6 ×10⁻² umol | 138 ×10⁻² µmol | 145.7 ×10⁻² umol | 7.8 ×10⁻² umol | 8 ×10⁻² umol | 8.2 ×10⁻² umol | 28.1 ×10⁻² umol | 29.2 ×10⁻² umol | 30.6 ×10⁻² umol | 33.2 ×10⁻² umol
9 | COc1ccc(/C(C)=N/NC(=O)C2=C(O)c3ccccc3S(=O)(=O)N2)cc1 | 87.3 ×10⁻² umol | 86.2 ×10⁻² umol | 77.7 ×10⁻² umol | 80.5 ×10⁻² umol | 79.9 ×10⁻² µmol | 81.1 ×10⁻² umol | 179.5 ×10⁻² umol | 169.3 ×10⁻² umol | 153.6 ×10⁻² umol | 158.8 ×10⁻² umol | 160 ×10⁻² µmol | 159.6 ×10⁻² umol | 7.8 ×10⁻² umol | 7.5 ×10⁻² umol | 7.8 ×10⁻² umol | 26.7 ×10⁻² umol | 27.8 ×10⁻² umol | 29.3 ×10⁻² umol | 32.7 ×10⁻² umol
10 | COc1ccc(/C(C)=N/NC(=O)C2=C(O)c3ccccc3S(=O)(=O)N2C)cc1 | 87.2 ×10⁻² umol | 86.1 ×10⁻² umol | 77.6 ×10⁻² umol | 79.2 ×10⁻² umol | 78.9 ×10⁻² µmol | 80 ×10⁻² umol | 180.7 ×10⁻² umol | 170 ×10⁻² umol | 149.5 ×10⁻² umol | 158.4 ×10⁻² umol | 158 ×10⁻² µmol | 159.9 ×10⁻² umol | 7.9 ×10⁻² umol | 7.6 ×10⁻² umol | 7.8 ×10⁻² umol | 26.3 ×10⁻² umol | 27.9 ×10⁻² umol | 29.2 ×10⁻² umol | 32.4 ×10⁻² umol
11 | C/C(=N\NC(=O)C1=C(O)c2ccccc2S(=O)(=O)N1C)c1ccccc1Cl | 88.6 ×10⁻² umol | 87.1 ×10⁻² umol | 76.1 ×10⁻² umol | 66.5 ×10⁻² umol | 61.1 ×10⁻² µmol | 63.6 ×10⁻² umol | 167.9 ×10⁻² umol | 170.2 ×10⁻² umol | 144.6 ×10⁻² umol | 133.1 ×10⁻² umol | 119 ×10⁻² µmol | 126.5 ×10⁻² umol | 10.8 ×10⁻² umol | 11 ×10⁻² umol | 12 ×10⁻² umol | 30.7 ×10⁻² umol | 31.7 ×10⁻² umol | 32.6 ×10⁻² umol | –
